The record followed here is ChEMBL document CHEMBL1128561, “Inhibition of uridine phosphorylase: synthesis and structure-activity relationships of aryl-substituted 5-benzyluracils and 1-[(2-hydroxyethoxy)methyl]-5-benzyluracils” (J Med Chem, 1995).

Assay [1] addresses T1, Uridine phosphorylase 1 (Mus musculus, UniProt P52624). Briefly: Inhibition of uridine phosphorylase (UrdPase) from murine liver. In short, it runs like this:
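Murine liver UrdPase; uridine converted to uracil over 30 min at 37 °C, with enzyme set to give 10% conversion uninhibited. Stopped by 1 min at 100 °C. Uridine and uracil separated by TLC (chloroform:methanol:acetic acid 90:5:5).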

Assay [2] addresses Uridine phosphorylase 1 (Mus musculus) (UniProt P52624). Briefly: The compound was tested for inhibition of uridine phosphorylase (UrdPase) from murine liver at 10 uM of concentration.
Assay [3] shares this target. Briefly: The compound was tested for inhibition of uridine phosphorylase (UrdPase) from murine liver at 5 uM of concentration.
The target in assay [4] is T1, Uridine phosphorylase 1. Briefly: The compound was tested for inhibition of uridine phosphorylase (UrdPase) from murine liver Value refers to activity for apparent Ki value.

T1 sequence (P52624 whole entry): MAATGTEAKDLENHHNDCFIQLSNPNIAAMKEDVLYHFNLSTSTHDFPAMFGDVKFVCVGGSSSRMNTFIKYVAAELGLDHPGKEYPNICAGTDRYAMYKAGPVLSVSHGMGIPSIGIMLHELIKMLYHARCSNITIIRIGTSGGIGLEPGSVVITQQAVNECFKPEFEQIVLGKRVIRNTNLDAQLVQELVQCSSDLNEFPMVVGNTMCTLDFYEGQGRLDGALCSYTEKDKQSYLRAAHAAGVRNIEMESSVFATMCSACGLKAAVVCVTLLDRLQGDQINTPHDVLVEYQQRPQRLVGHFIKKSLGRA
Chain of Uridine phosphorylase 1 (Mus musculus) (P52624 whole entry, looked up): as the sequence (P52624 whole entry) above

`CCCOc1cccc(Cc2cn(COCCO)c(=O)[nH]c2=O)c1` had an IC50 against Uridine phosphorylase 1 [1] of 0.047 µM.
With `COc1ccc(Cc2c[nH]c(=O)[nH]c2=O)cc1OC`, half-maximal inhibition against Uridine phosphorylase 1 [1] (IC50) required 129 µM.
On the same count and under the same terms, for `O=c1[nH]cc(Cc2ccc([N+](=O)[O-])cc2)c(=O)[nH]1` the value was 5.9 µM.
Consider `O=c1[nH]cc(Cc2cccc(OCCCC(F)(F)F)c2)c(=O)[nH]1`, for which 13 µM corresponded to half-maximal inhibition against Uridine phosphorylase 1 [1] (IC50).
`Oc1ncc(Cc2ccc(C(F)(F)F)cc2)c(O)n1` had an inhibition in assay [2] of 16%.
The compound `COc1ccc(Cc2cnc(O)nc2O)cc1` came in with an IC50 against Uridine phosphorylase 1 [1] of 66.5 µM.
`Oc1ncc(Cc2cccc(OCc3ccccc3)c2)c(O)n1` yielded an inhibition in assay [3] of 15%.
Take `COc1cccc(Cc2cn(COCCO)c(=O)[nH]c2=O)c1`: the Ki at Uridine phosphorylase 1 [4] came out at 1.86 µM.
Compound `O=c1[nH]cc(Cc2ccc3c(c2)OCO3)c(=O)[nH]1` showed an IC50 at Uridine phosphorylase 1 [1] of 13.6 µM.
